Assay results taken from PMC5609789 (Drug Design, Development and Therapy, 2017).

Columns and labels:
Format in all cases: cell-based
[1] = test system: human mammary epithelial cells (HMECs); assay: MTT cell viability assay, HMEC normal control; conditions: 24 h, read-out: IC50, HMECs (normal cells)
Method in brief: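 Normal human mammary epithelial cells kept in mammary epithelial growth medium at 37°C, 5% CO2. Test compound was applied for 24 h over 5.0–50.0 μM (10.0 mM DMSO stocks), and viability was measured by MTT: 2 h in the dark at 37°C, DMSO solubilisation, read at 579/650 nm. Mean ± SEM of n=3; no IC50 assigned if viability stayed above 50% at 50 μM.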

[2] = test system: PC-3 prostate cancer cells; assay: MTT cell viability assay, PC-3; conditions: Homo sapiens, 24 h, read-out: IC50, Prostate carcinoma (PC-3)
Method in brief: (§1)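 Cells grown in RPMI 1640 with 10% FBS, penicillin and streptomycin at 37°C, 5% CO2. DMSO stocks were 10.0 mM. Seeded in triplicate at 1.0×10^4 cells/well; after 24 h, dosed 5.0–50.0 μM for 24 h. MTT (5.0 mg/mL) was added for 2 h at 37°C in the dark, formazan dissolved in DMSO, A579 read against 650 nm. IC50 reported as mean ± SEM, n=3. Not assigned if viability stayed above 50% at 50 μM.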

[3] = test system: EJ-28 urinary bladder cancer cells; assay: MTT cell viability assay, EJ-28; conditions: Homo sapiens, EJ-28, 24 h, read-out: IC50, Bladder carcinoma (EJ-28)
Method in brief: as §1

[4] = test system: RT-112 urinary bladder cancer cells; assay: MTT cell viability assay, RT-112; conditions: Homo sapiens, RT-112, 24 h, read-out: IC50, Bladder carcinoma (RT-112)
Method in brief: as §1

[5] = test system: HSC-4 oral squamous cancer cells; assay: MTT cell viability assay, HSC-4; conditions: Homo sapiens, HSC-4, 24 h, read-out: IC50, Oral squamous carcinoma (HSC-4)
Method in brief: (§2)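 Cultured in DMEM with 10% FBS, penicillin/streptomycin, 37°C, 5% CO2. Cells plated in triplicate at 1.0×10^4/well. After 24 h, test compound was added at 5.0–50.0 μM (from 10.0 mM DMSO stocks) for 24 h. MTT reduction ran 2 h at 37°C in the dark, formazan was dissolved in DMSO, absorbance 579 nm (reference 650 nm). IC50 given as mean ± SEM (n=3), not assigned when viability remained >50% at 50 μM.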

[6] = test system: MDA-MB-231 breast cancer cells; assay: MTT cell viability assay, MDA-MB-231; conditions: Homo sapiens; for IC20: MDA-MB-231, read-out: IC20 (20% inhibitory concentration) on MDA-MB-231 cell line
Method in brief: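 MDA-MB-231 cells (ATCC) grown in RPMI 1640 with 10% FBS, penicillin/streptomycin, 37°C, 5% CO2. Seeded in triplicate at 1.0×10^4 cells/well, then after 24 h exposed to 5.0–50.0 μM test compound (10.0 mM DMSO stock) for 24 h. MTT (5.0 mg/mL) was added for 2 h at 37°C in the dark, formazan dissolved in DMSO, and absorbance read at 579 nm (reference 650 nm). Mean ± SEM, n=3.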

[7] = test system: MCF-7 breast cancer cells; assay: MTT cell viability assay, MCF-7; conditions: Homo sapiens, MCF7, 24 h, read-out: IC50, Breast adenocarcinoma (MCF-7)
Method in brief: as §1

HepG2 liver cancer cells = assay: MTT cell viability assay, HepG2; conditions: Homo sapiens, HepG2, 24 h, read-out: IC50, Hepatocyte carcinoma (HepG2)
Method in brief: as §2

Row | Structure (SMILES) | IC50 [1] [µM] | IC50 [2] [µM] | IC50 [3] [µM] | IC50 [4] [µM] | IC50 [5] [µM] | IC20 [6] [µM] | IC50 [7] [µM] | IC50 (HepG2 liver cancer cells) [µM] | IC50 ([6]; MDA-MB-231, 24 h, read-out: IC50, Breast adenocarcinoma (MDA-MB-231)) [µM]
1 | C=CCc1cc(OC)c(O)c(OC)c1 [compound 2, 4-Allyl-2,6-dimethoxyphenol] | > 50 | > 50 | > 50 | > 50 | > 50 | 48 | > 50 | > 50 | 
2 | C=CCc1ccc(OC)cc1 [compound 5, 4-allyl anisole] | > 50 | > 50 | > 50 | > 50 | > 50 | 32 | > 50 | > 50 | > 50
